Results published in ChEMBL document CHEMBL4433203, “Design, synthesis, and evaluation of isoflavone analogs as multifunctional agents for the treatment of Alzheimer's disease” (Eur J Med Chem, 2019).

Tests used:
AChE = experiment: Selectivity index, ratio of CC50 for human SH-SY5Y cells to IC50 for inhibition of mouse brain AChE
[1] = Acute toxicity ICR mouse assessed as effect on drinking behavior at 0 to 1000 mg/kg, po measured up to 14 days; type: organism-based; conditions: in vivo, 336 h
Method in brief: (§1)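 Male ICR mice (22 days, 20–22 g), n = 5 per group, chow and water ad libitum, 12 h light/dark cycle. Single oral dose of 0, 100, 200, 500 or 1000 mg/kg in 0.5% CMC-Na. Observed continuously for the first 4 h, intermittently over the next 24 h, then occasionally to 14 days. Euthanized on day 14.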

Mus musculus [2] = experiment: Effect on error times in ICR mouse model of scopolamine-induced cognitive deficit during training stage at 10 to 30 mg/kg, po treated for 1 hr followed by scopolamine challenge for 30 mins by step-down passive avoidance test; type: ADME, organism-based; conditions: in vivo
Method in brief: (§2)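 ICR mice, six weeks old, 18-22 g, either sex, n = 15/group. […] Step-down test used foot shock of 20 V, 0.5 mA, 2 s, with a training trial and a test 24 h later. Read-outs were latency to first step-down and number of shocks in 5 min. Mean ± SEM.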

[3] = Acute toxicity ICR mouse assessed as mortality at 0 to 1000 mg/kg, po measured up to 14 days; type: organism-based; conditions: in vivo, 336 h; method in brief: as §1
Mus musculus [4] = experiment: Antialzheimer activity in ICR mouse model of scopolamine-induced cognitive deficit assessed as prolongation of scopolamine-induced latency at 10 to 30 mg/kg, po treated for 1 hr followed by scopolamine challenge for 30 mins by step-down passive avoidance test; type: functional, organism-based; method in brief: as §2
[5] = Half life in ICR mouse at 30 mg/kg, po measured upto 48 hrs by LCMS/MS method; type: ADME, organism-based; conditions: in vivo
Mus musculus [6] = experiment: Antialzheimer activity in ICR mouse model of scopolamine-induced cognitive deficit assessed as scopolamine-induced latency time at 10 to 30 mg/kg, po treated for 1 hr followed by scopolamine challenge for 30 mins by step-down passive avoidance test (reference value: 5 secs); type: functional; method in brief: as §2
BV-2 = experiment: Cytotoxicity activity in mouse BV2 cells assessed as reduction in cell viability up to 100 uM measured after 72 hrs incubation by MTT assay; type: cell-based; conditions: bv-2, 72 h
[7] = Log BB, ratio of Cmax in brain to blood in ICR mouse at 30 mg/kg, po measured upto 48 hrs by LCMS/MS method; type: ADME, organism-based; conditions: read-out: logBB (converted)
Histamine H3 receptor = Histamine H3 receptor (Homo sapiens, UniProt Q9Y5N1); experiment: Inhibition of human H3R expressed in methylhistamine-induced human H3-bla U2OS cells incubated for 30 mins by beta-lactamase complementation technology; type: cell-based; conditions: read-out: IC50
Method in brief: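 H3-bla U2OS cells co-express human H3R-Gal4-VP16 (TEV site) and β-arrestin/TEV protease with a UAS-β-lactamase reporter. IC50 came from log concentration-inhibition curves. Triplicates, three independent experiments.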

[8] = Acute toxicity ICR mouse assessed as induction of macroscopic abnormalities in liver at 0 to 1000 mg/kg, po measured after 14 da; type: organism-based; conditions: in vivo; method in brief: as §1
H3R = experiment: Selectivity index, ratio of CC50 for human SH-SY5Y cells to IC50 for inhibition of human H3R expressed in methylhistamine-induced human H3-bla U2OS cells; type: toxicity, cell-based; conditions: read-out: Ratio CC50/IC50
Method in brief: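 For IC50, H3-bla U2OS cells (human H3R–Gal4-VP16 plus β-arrestin/TEV, β-lactamase reporter) were seeded for 18 h. Compound was added for 30 min, then 400 nM methylhistamine (stock) for 5 h and FRET-B/G substrate for 2 h. Read 460/530 nm, triplicate per concentration, IC50 from log curves.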

Chain of Histamine H3 receptor (Q9Y5N1 whole entry, the tested form may be a part): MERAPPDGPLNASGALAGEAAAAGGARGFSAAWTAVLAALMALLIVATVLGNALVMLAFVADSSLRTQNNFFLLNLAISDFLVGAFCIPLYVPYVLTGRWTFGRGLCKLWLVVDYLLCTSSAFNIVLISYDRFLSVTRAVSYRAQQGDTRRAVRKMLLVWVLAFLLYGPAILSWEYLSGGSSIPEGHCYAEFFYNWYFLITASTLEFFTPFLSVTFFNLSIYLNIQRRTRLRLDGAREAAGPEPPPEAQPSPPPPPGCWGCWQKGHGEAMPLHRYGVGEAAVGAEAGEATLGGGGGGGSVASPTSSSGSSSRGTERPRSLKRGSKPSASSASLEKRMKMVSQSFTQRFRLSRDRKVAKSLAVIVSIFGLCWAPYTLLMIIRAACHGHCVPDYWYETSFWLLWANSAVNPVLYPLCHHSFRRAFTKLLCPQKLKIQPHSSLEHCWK

CCN(C)CCCCOc1ccc2c(=O)c(-c3ccc(OCCN4CCCCC4)cc3)coc2c1
selectivity ratio (AChE): > 1230 | Activity [1]: Non-Toxic | Activity (Mus musculus [2]): Non-Toxic | Activity [3]: Non-Toxic | Activity (Mus musculus [4]): Dose-dependent effect | half-life [5]: 13.9 h | Time (Mus musculus [6]): 53 s | Activity (BV-2): Non-Toxic | Kp at 48 h [7]: 17.4 | IC50 (Histamine H3 receptor): 270 nM | Activity [8]: Non-Toxic | selectivity ratio (H3R): > 370
